MrgX1 antagonist – antagonists of human MrgX1 receptor. Q96LB2. MRGX1-HEK293 calcium flux, Fluo-4, BAM8-22 antagonism; stronger effect = lower value. B-score at 10 µM. 310,000 tested, 1.3% active. AID 588676;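 active = calcium-response B-score plate-corrected more than 3 library SD below zero, starting fluorescence within 5 deviations, no agonist response on first addition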;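 note: peak minus trough fluorescence over baseline after final BAM8-22 challenge near maximal dose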
Target sequence (Q96LB2 whole entry, looked up): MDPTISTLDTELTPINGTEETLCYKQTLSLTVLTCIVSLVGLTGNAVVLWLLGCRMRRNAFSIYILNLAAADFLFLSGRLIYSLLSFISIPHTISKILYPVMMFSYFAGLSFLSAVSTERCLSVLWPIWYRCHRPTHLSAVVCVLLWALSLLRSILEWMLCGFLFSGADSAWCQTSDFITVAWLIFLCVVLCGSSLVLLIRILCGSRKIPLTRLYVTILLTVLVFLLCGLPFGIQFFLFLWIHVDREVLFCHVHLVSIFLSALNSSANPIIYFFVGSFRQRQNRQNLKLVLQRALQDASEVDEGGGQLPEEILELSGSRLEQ
RGS4 act – RGS4 potentiation or activation; HEK293 M3R/inducible RGS4, carbachol calcium flux Fluo4; stronger effect = lower value; B-score at 10 µM; 310,000 tested, 0.92% active;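 active = B-score of the integrated calcium signal more than 4 SD below the library mean, with starting fluorescence not abnormally high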;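 note: negative B-score means reduced calcium response which marks RGS4 activation or potentiation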
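Also added: carbachol at ECmax as muscarinic agonist stimulus; Assay system: HEK293 cells with stable M3R and inducible RGS4; Timing: overnight RGS4 induction, 30 min dye load 37 °C, 20 min compound RT; Measured by: Fluo4-AM (2 µM) calcium-flux fluorescence, kinetic read.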
RGS4 inh – human RGS4 inhibition; HEK293 M3R/RGS4 inducible, Fluo-4 calcium flux; stronger effect = higher value; triggered by carbachol at its EC20; B-score at 10 µM; 310,000 tested, 0.45% active;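 active = B-score, a plate-corrected calcium signal, over three deviations above library mean, with baseline fluorescence within five deviations of library mean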;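 note: RGS4 expression induced by doxycycline in cells with stable M3 receptor; B-score is computed from the integrated fluorescence ratio over baseline after carbachol; higher B-score means a larger calcium signal and so more RGS4 inhibition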
Target sequence (P49798 whole entry, looked up): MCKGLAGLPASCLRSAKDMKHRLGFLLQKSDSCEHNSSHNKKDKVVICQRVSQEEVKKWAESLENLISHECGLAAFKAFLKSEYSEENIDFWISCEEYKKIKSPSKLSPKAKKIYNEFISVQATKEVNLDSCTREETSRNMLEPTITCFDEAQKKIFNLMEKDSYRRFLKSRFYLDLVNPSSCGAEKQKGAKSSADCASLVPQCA
MrgX1 ag – human MrgX1 receptor agonism, primary screen. Q96LB2. MrgX1-HEK293 cells, Fluo-4 calcium fluorescence, agonist mode; stronger effect = higher value. B-score at 10 µM. 310,000 tested, 0.44% active. AID 588627;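 active = calcium response B-score plate-corrected fluorescence ratio at least 3 library SD, with starting fluorescence B-score inside 5 SD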
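Assay system: MrgX1-expressing HEK293 cells / Amount: fifteen thousand cells per well / Doses: test compound in the initial addition of three / Timing: cells plated overnight, dye loaded 0.5 h 37 °C, 0.5 h room temperature / Technique: kinetic calcium dye fluorescence, Fluo-4 NW / Control set: positive and negative controls per plate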
MrgX1 PAM – human MrgX1 positive allosteric modulation, primary screen | Q96LB2 | MrgX1-HEK293, Fluo-4 calcium flux, FDSS; stronger effect = higher value | B-score at 10 µM | 310,000 tested, 0.63% active | AID 588675;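 active = plate-corrected calcium response at least 3 library SD above typical, normal starting fluorescence, not activating the receptor alone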;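 note: compound read alongside a low EC10 to EC30 dose of BAM8-22 agonist; peak minus trough fluorescence over baseline measured at the second addition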
RGS4 inh valid – RGS4 inhibitor validation; shares compounds with RGS4 inh; HEK293 M3R/RGS4, carbachol calcium Fluo-4 fluorescence; carbachol added at its EC20; 0 = buffer wells, 100 = carbachol control; calcium response, % at 10 µM; 1,700 tested, 65% active; AID 492999;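 active = duplicate-averaged calcium response above the buffer-only control mean plus 5 SD of those controls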;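 note: integrated fluorescence ratio F max minus min over baseline F0; higher response in RGS4-induced cells means RGS4 inhibition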
M3R Ca ctr – checks RGS4 inhibitor effects in non-induced HEK293 M3R cells; shares compounds with RGS4 inh; 1,900 tested, 20% active; activity (percent), % at 10 µM; carbachol calcium Fluo-4; submaximal (EC20) carbachol stimulus; buffer wells 0%, carbachol control wells 100%; call rule not given here;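 note: RGS4 induction absent so cells express M3R without RGS4; higher means more calcium signal and flags a non-specific hit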
RGS4 inh ctr2 – second RGS4 inhibitor counter-screen in uninduced cells lacking carbachol; shares compounds with RGS4 inh; HEK293 M3R/RGS4 non-induced, Fluo-4 calcium, no carbachol; normalised: buffer wells 0%, carbachol wells 100%; calcium response (agonist-mode artifact), % at 10 µM; 1,900 tested, 22% active;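 active = duplicate-averaged calcium rise in uninduced cells above buffer wells' mean plus 5 SD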
* = called active by the depositor; i = inactive; nt = no result given. Only some compounds are listed: those with a hit (about 3.5% of all), similar ones and a draw of the others.

SMILES	MrgX1 antagonist	RGS4 act	RGS4 inh	MrgX1 ag	MrgX1 PAM	RGS4 inh valid	M3R Ca ctr	RGS4 inh ctr2
O=C(Nc1cnc2ccccn2c1=O)c1ccc(Cl)cc1	i	i	4.85*	i	i	i	i	i
O=C(O)CN1C(=O)/C(=C\C(Br)=C\c2ccccc2)SC1=S	i	i	12.2*	i	i	53.5%*	i	i
O=C(C1CCC(Cn2c(=O)[nH]c3ccccc3c2=O)CC1)N1CCN(c2ccccc2)CC1 (stereo not drawn)	i	i	i	i	i	nt	i	i
COC(=O)Cc1[nH]nc2c1C1(C(=O)N(Cc3ccccc3)c3ccccc31)C(C#N)=C(N)O2 (stereo not drawn)	i	i	i	i	i	nt	i	i
O=C(O)C(c1ccccc1)N1C(=O)/C(=C\c2ccc(-c3ccc(Br)cc3)o2)SC1=S (stereo not drawn)	nt	-7.76*	9.56*	nt	nt	9.0%*	i	234.0%*
CCCCn1c(N)c(N(CCOC)C(=O)COC(=O)C(C)Oc2ccc(Cl)cc2)c(=O)[nH]c1=O (stereo not drawn)	i	i	i	i	i	nt	nt	nt
CCCCn1c(N)c(N(CCOC)C(=O)c2ccc(S(=O)(=O)N3CCC(C)CC3)cc2)c(=O)[nH]c1=O	i	i	i	i	i	nt	nt	nt
COc1cccc(N/C(N)=N/c2nc(CSc3ccccn3)cc(=O)[nH]2)c1	i	i	i	i	i	nt	nt	nt
CCCCCCc1ccc(-c2ncc(N)cn2)cc1	i	i	6.7*	i	i	29.0%*	61.0%*	i
CCN(CC)CCC#CC1(O)c2ccccc2-c2ccccc21	i	i	i	i	i	nt	nt	nt
CCc1ccc2[nH]c3nc(N/N=C/c4ccc(O)cc4O)nnc3c2c1	i	i	i	i	i	nt	nt	nt
CCOC(=O)[C@@H]1[C@H]2COc3ccccc3[C@@H]2N2C(=O)N(c3ccc(F)cc3)C(=O)[C@]12C	i	i	i	i	i	i	i	i
Cc1cc(F)ccc1Oc1cc(NN2CCCCC2)c([N+](=O)[O-])cc1[N+](=O)[O-]	i	i	i	i	i	nt	nt	nt
CCOc1ccc(-c2c(C(=O)N/N=C/c3cccc(Br)c3)nnn2-c2nonc2N)cc1	i	i	i	i	i	i	i	8.0%*
CCOc1ccc(C(=O)N/N=C/c2c(C)[nH]c(=O)[nH]c2=O)cc1	i	i	i	i	i	nt	nt	nt
O=C(C1CC(=O)N(c2ccc(Cl)cc2)C1)N1CCOCC1 (stereo not drawn)	i	i	i	i	i	nt	nt	nt
O=C(Oc1cccc2cccnc12)c1cccs1	i	i	7.29*	i	i	48.5%*	i	i
CCCSc1cc(=O)n(-c2ccc(F)cc2)nc1C(=O)OCC	i	i	i	i	i	nt	nt	nt
CC(CCc1ccccc1)NCc1cccc2ccccc12 (stereo not drawn)	i	i	i	i	i	nt	nt	nt
Nc1nnn(CC(=O)N/N=C/C=C/c2ccccc2)n1	i	i	i	i	i	nt	nt	nt
Cc1cccc(C)c1N(CC(O)Cn1c2ccccc2c2ccccc21)S(C)(=O)=O (stereo not drawn)	i	i	7.22*	i	i	19.0%*	i	i
Cn1c(-c2ccc(Cl)nc2)nc2cc(Cl)ccc21	i	i	i	i	i	nt	nt	nt
Cc1ccc(-c2cc(C(F)F)nc(NCc3cccnc3)n2)cc1	i	i	7.72*	i	i	i	i	i
CCC1(c2ccccc2)NC(=O)N(CC(=O)Nc2ccc(N3CCCC3)cc2C)C1=O (stereo not drawn)	i	i	i	i	i	nt	nt	nt
Cc1cc(Cl)ccc1OCC(=O)NNC(=O)c1ccco1	i	i	i	i	i	nt	i	i
SMILES	MrgX1 antagonist	RGS4 act	RGS4 inh	MrgX1 ag	MrgX1 PAM	RGS4 inh valid	M3R Ca ctr	RGS4 inh ctr2
CCc1nc2oc3ccccc3c(=O)c2cc1C(=O)OC	i	i	i	i	i	nt	nt	nt
COc1ccc(-c2nnc(Nc3ccc(OC)c(C(=O)N4CCCCC4)c3)c3ccccc23)cc1	i	i	i	i	i	nt	i	i
C/C(=N/NC(=O)CNc1ccc(C)cc1)c1ccc(Cl)cc1	i	i	5.55*	i	i	7.0%*	i	i
O=C(O)/C=C\c1cccc(-n2nnnc2SCc2ccccc2F)c1	i	i	i	i	i	nt	nt	nt
CSCCCN1CCC(n2nccc2NC(=O)CCCc2ccccc2)CC1	i	i	i	i	i	nt	nt	nt
C/C(=N\NC(=O)C1(C)CC1(Br)Br)c1cccc(NC(=O)C(C)(C)C)c1 (stereo not drawn)	i	i	i	i	i	nt	nt	nt
C=CCN1C(=O)/C(=C/c2ccsc2)SC1=S	i	i	i	i	i	nt	nt	nt
CN(C)c1oc(-c2ccccc2[N+](=O)[O-])nc1C#N	i	i	10.8*	i	i	5.0%*	i	i
Cc1cc2cc(C)c(NCCNC(=O)c3cccc(F)c3)nc2cc1C	i	i	5.3*	i	i	i	i	i
Cc1ccc(/C=C/C(=O)NCCc2cccc(Cl)c2)o1	i	i	6.88*	i	i	24.5%*	i	i
Cc1nn(CC(=O)NCc2cccs2)c(=O)c2nn(-c3ccccc3)c(C)c12	i	i	i	i	i	i	i	i
CC1=C(C(=O)OCc2ccccc2)C(c2ccccc2[N+](=O)[O-])NC(=O)N1C (stereo not drawn)	i	i	i	i	i	nt	nt	nt
Cc1cccc(N=C2NC(=O)S/C2=C\c2ccco2)c1	i	i	i	i	i	nt	nt	nt
